Experimental data as given in ChEMBL document CHEMBL3352437, “Novel 3,5-bis(arylidene)-4-oxo-1-piperidinyl dimers: structure-activity relationships and potent antileukemic and antilymphoma cytotoxicity” (Eur J Med Chem, 2014).

Columns and labels:
[1] = Antileukemic activity against human RPMI8226 cells assessed as inhibition of tumor growth after 24 hrs; format: functional, cell-based; conditions: rpmi-8226
SW-620 = assay: Cytotoxicity against human SW620 cells assessed as inhibition of tumor growth after 24 hrs; format: functional, cell-based; conditions: SW-620, 24 h
RPMI-8226 = assay: Ratio of melphalan IC50 to compound IC50 for human RPMI8226 cells; format: functional; conditions: pooled result: one value given for 3 cell lines, strains, targets or settings
SR = assay: Antileukemic activity against human SR cells assessed as inhibition of tumor growth after 24 hrs; format: functional, cell-based
L1210 = assay: Antiproliferative activity against mouse L1210 cells after 72 hrs by coulter counting analysis; format: functional, cell-based; conditions: L1210, 72 h
COLO 205 [2] = assay: Ratio of 5-fluorouracil IC50 to compound IC50 for human COLO205 cells; format: functional; conditions: pooled result: one value given for 5 cell lines, strains, targets or settings
K562 = assay: Antileukemic activity against human K562 cells assessed as inhibition of tumor growth after 24 hrs; format: functional, cell-based; conditions: K562, 24 h
HCC 2998 = assay: Cytotoxicity against human HCC2998 cells assessed as inhibition of tumor growth after 24 hrs; format: functional, cell-based; conditions: HCC 2998, 24 h
[3] = Cytotoxicity against human NCI60 cells assessed as inhibition of tumor growth after 24 hrs; format: functional, cell-based; conditions: NCI60, 24 h
HL-60(TB) = assay: Antileukemic activity against human HL-60(TB) cells assessed as inhibition of tumor growth after 24 hrs; format: functional, cell-based; conditions: HL-60, 24 h
COLO 205 [4] = assay: Cytotoxicity against human COLO205 cells assessed as inhibition of tumor growth after 24 hrs; format: functional, cell-based; conditions: COLO 205, 24 h
CCRF-CEM [5] = assay: Antiproliferative activity against human CEM cells after 72 hrs by coulter counting analysis; format: functional, cell-based
Outline: (§1)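 Cells exposed to a range of concentrations in RPMI 1640 at 37°C for 72 h. Surviving cells counted by Coulter counter. IC50 taken from concentration-response curves, mean ± SD of at least three independent experiments.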

MOLT-4 [6] = assay: Ratio of melphalan IC50 to compound IC50 for human Molt4/C8 cells; format: functional; conditions: pooled result: one value given for 4 cell lines, strains, targets or settings
KM12 = assay: Cytotoxicity against human KM12 cells assessed as inhibition of tumor growth after 24 hrs; format: functional, cell-based; conditions: KM12, 24 h
[7] = Cytotoxicity against human HCT15 cells assessed as inhibition of tumor growth after 24 hrs; format: functional, cell-based; conditions: HCT-15, 24 h
MOLT-4 [8] = assay: Ratio of curcumin IC50 to compound IC50 for human Molt4/C8 cells; format: functional; conditions: pooled result: one value given for 4 cell lines, strains, targets or settings
[9] = Antiproliferative activity against human Molt4/C8 cells after 72 hrs by coulter counting analysis; format: functional, cell-based; conditions: MOLT-4, 72 h; outline: as §1
HeLa = assay: Antiproliferative activity against human HeLa cells after 72 hrs by coulter counting analysis; format: functional, cell-based; outline: as §1
HS27 = assay: Cytotoxicity against human HS27 cells assessed as dead cells at 1 uM after 24 hrs; format: cell-based; conditions: hs27, 24 h
Outline: (§2)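 Compounds added from DMSO solutions to cells in medium (RPMI; DMEM for Hs-27 fibroblasts) and incubated 24 h at 37°C. Membrane disruption scored by propidium iodide uptake. Result is percentage of dead cells, average of three independent experiments.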

Ramos = assay: Cytotoxicity against human Ramos cells assessed as dead cells at 1 uM after 24 hrs; format: functional
Outline: (§3)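 Dienones added as DMSO solutions to cells in RPMI medium and incubated 24 h at 37°C. Cytotoxicity was scored as cell-membrane disruption by propidium iodide staining and expressed as percentage of dead cells, averaged over three independent experiments.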

HCC70 = assay: Cytotoxicity against human HCC70 cells assessed as dead cells at 1 uM after 24 hrs; format: functional; outline: as §3
[10] = Cytotoxicity against human NALM6 cells assessed as dead cells at 1 uM after 24 hrs; format: functional, NALM-6; outline: as §3
CCRF-CEM [11] = assay: Cytotoxicity against human CEM cells assessed as dead cells at 1 uM after 24 hrs; format: functional; outline: as §3
[12] = Cytotoxicity against human MCF10A cells assessed as dead cells at 1 uM after 24 hrs; format: cell-based; conditions: mcf-10a; outline: as §2
Jurkat = assay: Cytotoxicity against human Jurkat cells assessed as dead cells at 1 uM after 24 hrs; format: functional; outline: as §3
BJAB = assay: Cytotoxicity against human BJAB cells assessed as dead cells at 1 uM after 24 hrs; format: functional; outline: as §3
Raji = assay: Cytotoxicity against human Raji cells assessed as dead cells at 1 uM after 24 hrs; format: functional; outline: as §3
YT = assay: Cytotoxicity against human YT cells assessed as dead cells at 1 uM after 24 hrs; format: functional; outline: as §3
[13] = Cytotoxicity against human SupT1 cells assessed as dead cells at 1 uM after 24 hrs; format: functional, SUP-T1; outline: as §3
[14] = Cytotoxicity against human HuT-102 cells assessed as dead cells at 1 uM after 24 hrs; format: functional; outline: as §3
[15] = Cytotoxicity against human 22Rvl cells assessed as dead cells at 1 uM after 24 hrs; format: functional; outline: as §3
[16] = Cytotoxicity against human MDA231 cells assessed as dead cells at 1 uM after 24 hrs; format: functional, MDA-MB-231; outline: as §3
MCF7 = assay: Cytotoxicity against human MCF7 cells assessed as dead cells at 1 uM after 24 hrs; format: functional; outline: as §3
LAPC4 = assay: Cytotoxicity against human LAPC4 cells assessed as dead cells at 1 uM after 24 hrs; format: functional; outline: as §3
DU-145 = assay: Cytotoxicity against human DU145 cells assessed as dead cells at 1 uM after 24 hrs; format: functional; outline: as §3
EL4 = assay: Cytotoxicity against mouse EL4 cells assessed as dead cells at 1 uM after 24 hrs; format: functional; outline: as §3
[17] = Cytotoxicity against human MOLT3 cells assessed as dead cells at 1 uM after 24 hrs; format: functional, MOLT-3; outline: as §3

Structure (SMILES): COc1cc(/C=C2/CN(C(=O)CC(=O)N3C/C(=C\c4cc(OC)c(OC)c(OC)c4)C(=O)/C(=C/c4cc(OC)c(OC)c(OC)c4)C3)C/C(=C\c3cc(OC)c(OC)c(OC)c3)C2=O)cc(OC)c1OC
- IC50 [1]: 50 nM
- IC50 (SW-620): 50 nM
- Ratio IC50 (RPMI-8226): 1890
- IC50 (SR): 10 nM
- IC50 (L1210): 214 nM
- Ratio IC50 (COLO 205 [2]): 141
- IC50 (K562): 30 nM
- IC50 (HCC 2998): 100 nM
- IC50 [3]: 50 nM
- IC50 (HL-60(TB)): 40 nM
- IC50 (COLO 205 [4]): 60 nM
- IC50 (CCRF-CEM [5]): 284 nM
- Ratio IC50 (MOLT-4 [6]): 14.2
- IC50 (KM12): 40 nM
- IC50 [7]: 30 nM
- Ratio IC50 (MOLT-4 [8]): 66.8
- IC50 [9]: 60 nM
- IC50 (HeLa): 216 nM

Structure (SMILES): O=C1/C(=C/c2ccc(F)cc2)CN(C(=O)C(=O)N2C/C(=C\c3ccc(F)cc3)C(=O)/C(=C/c3ccc(F)cc3)C2)C/C1=C\c1ccc(F)cc1
- IC50 [1]: 120 nM
- IC50 (SW-620): 320 nM
- Activity (HS27): 0.6%
- Activity (Ramos): 53.3%
- IC50 (SR): 160 nM
- Activity (HCC70): 6.6%
- Activity [10]: 61.6%
- IC50 (L1210): 422 nM
- Activity (CCRF-CEM [11]): 85.3%
- Activity [12]: 7.7%
- Activity (Jurkat): 87.8%
- IC50 (K562): 280 nM
- IC50 (HCC 2998): 620 nM
- Activity (BJAB): 61.8%
- IC50 [3]: 580 nM
- Activity (Raji): 33.5%
- Activity (YT): 17.1%
- Activity [13]: 35.6%
- IC50 (HL-60(TB)): 1120 nM
- IC50 (COLO 205 [4]): 630 nM
- Activity [14]: 64.4%
- Activity [15]: 30.1%
- IC50 (CCRF-CEM [5]): 221 nM
- Activity [16]: 5.5%
- Activity (MCF7): 16.2%
- IC50 (KM12): 300 nM
- IC50 [7]: 160 nM
- Activity (LAPC4): 11.3%
- Activity (DU-145): 15.2%
- IC50 [9]: 83 nM
- IC50 (HeLa): 388 nM
- Activity (EL4): 34.7%
- Activity [17]: 3.1%

Structure (SMILES): O=C1/C(=C\c2ccc(Cl)cc2)CN(C(=O)CC(=O)N2C/C(=C\c3ccc(Cl)cc3)C(=O)/C(=C/c3ccc(Cl)cc3)C2)C/C1=C\c1ccc(Cl)cc1
- IC50 [1]: 20 nM
- IC50 (SW-620): 30 nM
- Activity (HS27): 5.7%
- Activity (Ramos): 86.3%
- IC50 (SR): 10 nM
- Activity (HCC70): 7.8%
- Activity [10]: 68.6%
- IC50 (L1210): 847 nM
- Activity (CCRF-CEM [11]): 83%
- Activity [12]: 3.1%
- Activity (Jurkat): 85.3%
- IC50 (K562): 30 nM
- IC50 (HCC 2998): 130 nM
- Activity (BJAB): 49.9%
- IC50 [3]: 90 nM
- Activity (Raji): 32.7%
- Activity (YT): 16.8%
- Activity [13]: 21.1%
- IC50 (HL-60(TB)): 110 nM
- IC50 (COLO 205 [4]): 80 nM
- Activity [14]: 20.4%
- Activity [15]: 1.7%
- IC50 (CCRF-CEM [5]): 1060 nM
- Activity [16]: 32.7%
- Activity (MCF7): 19.5%
- IC50 (KM12): 160 nM
- IC50 [7]: 60 nM
- Activity (LAPC4): 1%
- Activity (DU-145): 40.3%
- IC50 [9]: 1050 nM
- IC50 (HeLa): 822 nM
- Activity (EL4): 55.4%
- Activity [17]: 20.6%
